# Bioassay records from PubChem.
# Most compounds without a hit are left out; they make up all but 2% or so of the library.
# PAD4 FP inh = inhibitors of human PAD4; Q9UM07; recombinant PAD4, RCA probe fluorescence polarization; inhibition, % at 6.36 µM; hit rate 0.41% among 330,000; AID 485272;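 active means percent inhibition above a cutoff equal to the mean of all tested compounds plus 3 SD, cut at about 15% in these data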;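 further: 0% = PAD4 with RCA probe and DMSO and 100% = probe without PAD4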
# Target sequence (Q9UM07 whole entry, looked up): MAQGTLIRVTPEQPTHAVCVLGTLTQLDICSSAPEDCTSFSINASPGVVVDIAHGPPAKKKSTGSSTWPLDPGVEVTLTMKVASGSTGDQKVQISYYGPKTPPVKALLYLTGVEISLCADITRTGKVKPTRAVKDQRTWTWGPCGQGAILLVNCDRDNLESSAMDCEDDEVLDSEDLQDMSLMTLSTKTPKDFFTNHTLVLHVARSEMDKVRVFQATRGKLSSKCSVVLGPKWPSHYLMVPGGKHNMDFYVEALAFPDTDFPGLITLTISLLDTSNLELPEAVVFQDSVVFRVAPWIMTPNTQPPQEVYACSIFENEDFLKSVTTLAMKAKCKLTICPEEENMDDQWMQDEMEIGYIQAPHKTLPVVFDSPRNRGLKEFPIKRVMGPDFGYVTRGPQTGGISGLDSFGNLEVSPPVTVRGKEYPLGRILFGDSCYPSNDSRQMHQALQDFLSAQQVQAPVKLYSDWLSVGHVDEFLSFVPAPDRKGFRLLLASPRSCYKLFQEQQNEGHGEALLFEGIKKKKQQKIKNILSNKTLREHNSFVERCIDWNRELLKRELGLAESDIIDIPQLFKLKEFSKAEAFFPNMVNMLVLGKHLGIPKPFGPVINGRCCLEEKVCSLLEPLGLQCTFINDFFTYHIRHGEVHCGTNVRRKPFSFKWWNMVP
# TDP2 inh = blocks human TDP2 phosphodiesterase activity; recombinant TDP2, T5PNP hydrolysis, p-nitrophenol absorbance 415 nm; inhibition, % at 12.8 µM; O95551; hit rate 0.34% among 370,000;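 active means inhibition above the mean of all tested compounds plus 3 SD, set per campaign, cut at about 25% in these data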;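 further: 0% = DMSO with enzyme and 100% = buffer with substrate but no TDP2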
#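 System – recombinant human TDP2 · Amount – 120 nM TDP2 per well · Buffer or medium – Mg2+-containing Tris-HCl buffer, pH 7.5 · Reagent – T5PNP substrate, 5 mM · Dosing – 12.8 µM single point, 1% DMSO · Incubation – 2 h at 37 °C · Measured by – epi absorbance · Read-out basis – percent inhibition · Benchmarks – high control without enzyme, low control DMSO plus TDP2 · Repeats – singlicate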
# TCR-CD3 inh = blocks the human TCR-CD3 interaction. hit rate 0.37% among 360,000. TAMRA-labeled TCR probe fluorescence, biochemical. inhibition, % at 9.4 µM;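 further: recombinant mutant TCR 2C K166C tagged with TAMRA read by polarization; 0% = receptor in buffer alone and 100% = receptor with positive control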
# ABHD4 inh = inhibits mouse alpha/beta hydrolase domain 4. inhibition, % at 8.92 µM. AID 720543. hit rate 0.54% among 370,000. Q8VD66. purified mABHD4, FP-Rh probe fluorescence polarization;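 active means inhibition exceeding the mean over every tested compound plus 3 SD, cut at about 30% in these data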;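 further: 0% = plate median of compound wells and 100% = S159A mutant with DMSO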
#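 Doses – 8.92 µM, single dose · Material – wild-type mouse ABHD4 protein · Replication – single well per compound (singlicate) · Measure – percent inhibition of probe binding, normalized to plate controls · Schedule – 45 min compound pre-incubation plus 60 min probe step, 25 °C · Detection – fluorescence polarization with parallel and perpendicular emission, 525/598 nm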
# HTRA1 inhibitor = blocks human HTRA1 serine peptidase; inhibition, % at 5.96 µM; hit rate 0.5% among 340,000; Q92743; recombinant HTRA1, FP-rhodamine activity-based probe, fluorescence polarization; in the data active means inhibition above about 36%;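 further: 0% = enzyme with DMSO and 100% = wells lacking enzyme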
# SIAE inh = human SIAE inhibition, primary screen. Q9HAT2. SIAE FP-Rh probe binding, fluorescence polarization. inhibition, % at 9.66 µM. hit rate 0.69% among 370,000. AID 1053197;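 active means inhibition above a cutoff: mean of compounds within the control limits plus 3 SD of those, cut at about 17% in these data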;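 further: 0% = plate median of compound wells and 100% = probe without SIAE protein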
# BSA TAMRA ctr = counter-screen for TCR-CD3 interaction inhibitors: BSA probe | TAMRA-labeled BSA probe fluorescence counterscreen | hit rate 10% among 1,200 | inhibition, % at 9.4 µM | shares compounds with TCR-CD3 inh; in the data active means inhibition above about 23%;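 further: 0% = buffer low control and 100% = reference high control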
# TCR-CD3 inh conf = TCR-CD3 interaction inhibition, confirmation; shares compounds with TCR-CD3 inh; TAMRA-labeled TCR probe fluorescence binding assay; inhibition, % at 9.4 µM; hit rate 48% among 1,200; AID 652036
# Starred values were filed as active, the others as inactive; x = no result shown. Unless noted, no stated cut-off is given here; in the data, active means inhibition above about 19%; inactive means the rest.
SMILES,PAD4 FP inh,TDP2 inh,TCR-CD3 inh,ABHD4 inh,HTRA1 inhibitor,SIAE inh,BSA TAMRA ctr,TCR-CD3 inh conf
O=C(Nc1ccc2c(c1)OCO2)C1COc2ccccc2O1 (centres undefined),-2,-3,48*,-1,4,7,-1,-2
COCCCNC(=O)[C@H](Cc1ccccc1)NC(=O)CC[C@H]1O[C@@H](n2ccc(=O)[nH]c2=O)[C@H](O)[C@@H]1O,x,9,6,5,x,2,x,x
C[C@H]1/C=C/CC(=O)N[C@@H](c2ccc3ccccc3c2)[C@@H](C)/C=C/CC(=O)N[C@H]1c1ccc2ccccc2c1,x,-3,x,-30,x,-12,x,x
CC(CCc1ccccc1)NC(=O)COC(=O)c1ccc(NC(=O)CC#N)cc1 (centres undefined),1,-10,30*,-6,-21,-35,2,3
CS(=O)(=O)N(Cc1ccc(C(=O)NCc2ccco2)cc1)c1ccccc1,3,-11,3,-6,-6,1,x,x
COc1cccc(N2CCN(CC(=O)N(C)Cc3ccccc3Cl)CC2)c1,x,-2,x,6,x,4,x,x
O=C(NNC(=O)c1ccc(O)cc1O)c1ccc(-c2ccccc2)cc1,6,-4,28*,4,24,2,-9,22*
O=C(CN1CCN(c2ccccc2)CC1)N1CCc2[nH]c3ccccc3c2C1,-1,-1,22*,5,8,4,3,1
COC(=O)C1CN(C2CC2)CCS(=O)(=O)N1Cc1cn(Cc2ccc(C)cc2)nn1 (centres undefined),x,-10,x,10,x,10,x,x
Cc1cc(C(=O)N/N=C/c2c(CO)cnc(C)c2O)c2ccccc2n1,-2,-19,23*,5,-4,-4,-13,10
CCOc1ccc(N2C(=O)c3cccnc3C2=O)cc1,-4,3,4,3,0,8,x,x
CCn1c(SCC(=O)c2ccc(-c3ccccc3)cc2)nnc1-c1ccc(C(C)(C)C)cc1,x,3,x,7,x,2,x,x
O=[N+]([O-])c1cc(C(F)(F)F)ccc1NC1CCN(Cc2ccccc2)CC1,2,7,39*,-2,x,2,10,4
COc1ccc(C(=O)Oc2cc(C)[nH]c(=O)c2[N+](=O)[O-])c(OC)c1,0,6,-2,0,3,2,x,x
O=c1oc2ccccc2cc1-c1csc(Cc2nc(-c3ccc(Cl)cc3)cs2)n1,0,-3,4,-12,-5,-11,x,x
Nc1ccc2nc(-c3cccc(-c4nc5ccc(N)cc5[nH]4)n3)[nH]c2c1,-17,17,24*,13,5,-3,-50,47*
Cc1ccc(C(=O)NNC(=O)c2ccc3ccccc3c2O)cc1,0,-2,43*,11,-2,-2,-6,34*
Nc1ccc2c(c1)C(=O)c1cc(Cl)c(Cl)cc1-2,x,2,4,16,31,7,x,x
CCCCN(C(=O)c1cccc(-n2cccc2)c1)c1c(N)n(CCCC)c(=O)[nH]c1=O,-9,3,39*,0,-10,-2,-9,10
COc1ccc(S(=O)(=O)N2CCOCC2)cc1NC(=O)CCCSc1ccccc1,x,-4,4,-4,1,-4,x,x
CC1=CN2C(=N)/C(=C/c3ccc([N+](=O)[O-])o3)C(=O)N=C2S1,-23,7,72*,14,19,6,-16,2
COc1ccc([N+](=O)[O-])cc1NC(=S)NC(NC(=O)C(c1ccccc1)c1ccccc1)C(Cl)(Cl)Cl (centres undefined),-8,-14,74*,-89,-83,-66,33*,59*
O=C1CC(=O)NC(SCC(=O)Nc2ccccc2[N+](=O)[O-])=N1,-3,18,26*,20,5,16,-12,15
COc1ccc(NC(=O)CC2Nc3cc(C)c(C)cc3NC2=O)c([N+](=O)[O-])c1 (centres undefined),0,-6,5,5,2,1,x,x
O=c1ccc(=O)n(-c2ccccc2)[nH]1,7,4,-3,0,4,-2,x,x
SMILES,PAD4 FP inh,TDP2 inh,TCR-CD3 inh,ABHD4 inh,HTRA1 inhibitor,SIAE inh,BSA TAMRA ctr,TCR-CD3 inh conf
COc1ccc(C(=O)NNC(=S)NC(=O)c2cccnc2)cc1,1,17,38*,8,-2,8,1,37*
O=C(NC1CCCCN(Cc2ccc(OC(F)(F)F)cc2)C1=O)c1cccc(C(F)(F)F)c1 (centres undefined),x,0,x,-1,x,-2,x,x
O=C(N/N=C/c1cc(Cl)cc([N+](=O)[O-])c1O)c1ccc2c(c1)OCO2,-5,-5,41*,21,25,11,-18,47*
Nc1cc(Cl)ccc1N1CCCCC1,-1,2,9,2,0,15,x,x
Cc1nnsc1S(=O)(=O)Cc1ccccc1C(F)(F)F,2,-8,3,0,0,-1,x,x
COc1ccc(N(CC(=O)Nc2ccc(F)c(F)c2)S(=O)(=O)c2c(C)n[nH]c2C)cc1,3,-3,28*,0,-13,-8,0,3
CCOc1ccc(CNS(=O)(=O)c2cccs2)cc1OCC,2,-5,-1,-8,1,-1,x,x
COc1ccc(C(=O)NNC(=O)c2ccc3ccccc3c2O)cc1,-1,-21,38*,6,4,14,-11,38*
O=C(COc1ccc2ccccc2c1)Nc1cccnc1Cl,-1,-9,-2,2,1,11,x,x
CCOc1ccc2nc(NC(=O)CN3CCN(c4ccccn4)CC3)sc2c1,4,-4,2,-1,x,-8,x,x
Cc1ccc(-n2c(O)c(/C=N/NC(=O)C3COc4ccccc4O3)c3ccccc3c2=O)cc1 (centres undefined),-5,1,20*,25,16,7,-7,34*
CC1=NOC(=O)/C1=C/c1ccc(N(C)C)cc1,3,18,6,-7,x,-13,x,x
Cc1ccc(C(=O)Nc2cnc3ccccn3c2=O)cc1,-2,14,25*,-8,5,-6,-2,-3
COc1ccccc1-c1nnc(SCC(=O)N2CCCC2)o1,0,8,21*,1,-8,8,1,19
COc1cc(OC)c(N(C)S(=O)(=O)c2cccc(C(=O)OCC(=O)c3c[nH]c4ccccc34)c2)cc1Cl,0,7,38*,-88,-89,-108,4,18
Cc1cc2ccccc2c(=O)[nH]1,-5,14,-6,3,6,-2,x,x
O=C(NNC(=O)C1CCN(S(=O)(=O)c2ccccc2)CC1)c1ccccc1O,-4,7,47*,11,-2,4,6,40*
Cc1cc(NC(=O)c2ccc(Cl)cc2Cl)n(CCC#N)n1,-5,-2,0,-2,3,-5,x,x
Cc1ccc[n+](-c2[nH]c(=O)sc2/C=N/NC(=O)c2ccccc2[O-])c1,-2,-24,19*,3,6,-4,-14,1
